Here are results for nine compounds from ChEMBL document CHEMBL1151257, “Cytotoxic furanosesterterpenes from a marine sponge Psammocinia sp” (J Nat Prod, 2004).

As usually defined, the inhibition is how much of the control response was suppressed. A high value points to strong suppression. As usually defined, the pIC50 is the IC50 on a negative log10 scale, so that one unit is a factor of ten. Read a low pIC50 as a high IC50.

SMILES strings stand for the structures. pIC50: −log10 of the molar value. Converted amounts (≈) assume the structure as drawn.

The test system of experiment [1] is SK-MEL-2. The experiment is described as follows: Cytotoxicity against human SK-MEL-2 cells. Format: functional. The settings on record: read-out: ED50 (the source's name).
Experiment [2] deals with HCT-15. The experiment is described as follows: Cytotoxicity against human HCT15 cells. Type of experiment: functional. The settings on record: read-out: ED50 (the source's name).
In experiment [3] the test system is XF498. The experiment is described as follows: Cytotoxicity against human XF498 cells. The settings on record: read-out: ED50 (the source's name). Format: functional.
The subject of experiment [4] is SK-OV-3. The experiment is described as follows: Cytotoxicity against human SKOV3 cells. Format: functional. As to conditions: read-out: ED50 (the source's name).
Experiment [5] relates to A549. The experiment is described as follows: Cytotoxicity against human A549 cells. Format: functional. The settings on record: read-out: ED50 (the source's name).
For experiment [6], the system named is Simian virus 40. The experiment is described as follows: Inhibition of SV 40 DNA replication in human HeLa cells at 500 uM. The settings on record: Betapolyomavirus macacae. Type of experiment: functional. The method, boiled down: (§1)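 SV40 DNA replication reaction run at 37 °C for 2 h; replication quantified as acid-insoluble radioactivity.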
The test system of experiment [7] is Simian virus 40. The experiment is described as follows: Inhibition of SV40 DNA replication in human HeLa cells at 125 uM. Format: functional. The settings on record: Betapolyomavirus macacae. The method, boiled down: as §1
The subject of experiment [8] is Simian virus 40. The experiment is described as follows: Inhibition of SV 40 DNA replication in human HeLa cells at 250 uM. Format: functional. As to conditions: Betapolyomavirus macacae. The method in brief: as §1
Experiment [9] is described as follows: Inhibition of DNA polymerase alpha. The method in brief: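 DNA polymerase α reaction incubated at 37 °C for 30 min; activity read as acid-insoluble radioactivity.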

Consider `CC1=C(O)/C(=C/[C@H](C)CC/C=C(/C)CCC/C(C)=C\CCc2ccoc2)OC1=O`, for which the EC50 in experiment [1] is 14.4 µg/mL (≈ 36.1 µM); in experiment [2] it was 16 µg/mL (≈ 40.1 µM); in experiment [3], 20.3 µg/mL (≈ 50.9 µM); in experiment [4], 14.1 µg/mL (≈ 35.4 µM); in experiment [5], > 30 µg/mL.
As to `CC1=C(O)/C(=C/[C@H](C)CC/C=C(/C)CC/C=C(\C)CCCc2ccoc2)OC1=O`, the EC50 worked out at 5.8 µg/mL (≈ 14.6 µM) in [1]; 11 µg/mL (≈ 27.6 µM) in experiment [2]; 8.7 µg/mL (≈ 21.8 µM) in experiment [3]; 7.5 µg/mL (≈ 18.8 µM) in experiment [4]; 10.5 µg/mL (≈ 26.3 µM) in [5]. The same compound returned an inhibition at 500 µM in experiment [6] of 100%. The same compound gave an inhibition at 125 µM in experiment [7] of 30%. This compound also came in with an inhibition at 250 µM in experiment [8] of 60%. This compound also gave a pIC50 in experiment [9] of 5.30.
Turning to `CC1=C(O)/C(=C/[C@H](C)CCC/C(C)=C/CC/C(C)=C/CCc2ccoc2)OC1=O`, the EC50 in experiment [1] turned out to be 19 µg/mL (≈ 47.7 µM); in experiment [2], 23.5 µg/mL (≈ 59 µM); in [3], 22.1 µg/mL (≈ 55.5 µM); in experiment [4] it was 18.6 µg/mL (≈ 46.7 µM); in experiment [5], 24.1 µg/mL (≈ 60.5 µM).
As to `COc1cccc2c1C(=O)c1c(O)c3c(c(O)c1C2=O)C[C@@](O)(C(=O)CO)C[C@@H]3O[C@H]1C[C@H](N)[C@H](O)[C@H](C)O1` [DOXORUBICIN], the EC50 in [1] is 0.05 µg/mL (≈ 0.092 µM); in experiment [2] it was 0.12 µg/mL (≈ 0.221 µM); in experiment [3] it was 0.15 µg/mL (≈ 0.276 µM); in experiment [4], 0.15 µg/mL (≈ 0.276 µM); in [5] it was 0.03 µg/mL (≈ 0.0552 µM).
In the case of `CC1=C(O)[C@@H](C/C(C)=C/C=C/C(C)CCC/C(C)=C/CCc2ccoc2)OC1=O` (some centres undefined) [ISOPALINURIN], the EC50 was 10.7 µg/mL (≈ 26.8 µM) in experiment [1]; > 30 µg/mL in experiment [2]; 10 µg/mL (≈ 25.1 µM) in experiment [3]; 16.5 µg/mL (≈ 41.4 µM) in experiment [4]; > 30 µg/mL in experiment [5].
As for `CC1=C(O)[C@@H](C/C(C)=C/CCC(C)/C=C/C=C(\C)CCCc2ccoc2)OC1=O` (some centres undefined) [PALINURIN], the EC50 is 4.4 µg/mL (≈ 11 µM) in experiment [1]; 5.4 µg/mL (≈ 13.5 µM) in [2]; 5.1 µg/mL (≈ 12.8 µM) in experiment [3]; 10.2 µg/mL (≈ 25.6 µM) in experiment [4]; 5.2 µg/mL (≈ 13 µM) in [5].
Consider `CC1=C/C(=C/[C@H](C)CCC(=O)/C(C)=C/CC/C(C)=C/CCc2ccoc2)OC1=O` [PSAMMOCININ A1], for which the EC50 was 7.5 µg/mL (≈ 18.9 µM) in experiment [1]; 20.5 µg/mL (≈ 51.7 µM) in experiment [2]; 28.1 µg/mL (≈ 70.9 µM) in [3]; > 30 µg/mL in [4]; > 30 µg/mL in [5].
With `CC1=C/C(=C/[C@H](C)CCC(=O)C(C)CCC/C(C)=C/CCc2ccoc2)OC1=O` (some centres undefined) [PSAMMOCININ A2], the EC50 was 4.8 µg/mL (≈ 12 µM) in experiment [1]; 11.7 µg/mL (≈ 29.4 µM) in experiment [2]; 10.5 µg/mL (≈ 26.3 µM) in [3]; 12.3 µg/mL (≈ 30.9 µM) in [4]; 7.5 µg/mL (≈ 18.8 µM) in experiment [5].
Taken in the same sequence, the figures for `COC1C=C(CC/C=C(\C)CC/C=C(\C)CCCC(C)/C=C2\OC(=O)C(C)=C2O)C(OC)O1` (centres undefined) [PSAMMOCININ B] were 7.5 µg/mL (≈ 16.3 µM), 19.2 µg/mL (≈ 41.7 µM), 7.8 µg/mL (≈ 16.9 µM), 12.6 µg/mL (≈ 27.4 µM) and 8.2 µg/mL (≈ 17.8 µM).
